Experimental data published in ChEMBL document CHEMBL1145777 (J Med Chem, 2003).
pEC50, pKi: −log10 of the molar value.

Columns and labels:
[1] = molecular target: T1, Kappa-type opioid receptor (Homo sapiens, UniProt P41145); experiment: (§1) Incorporation of [35S]GTP-gamma-S, into CHO membranes expressing human Opioid receptor kappa 1; assay type: functional
Mu-type opioid receptor [2] = molecular target: Mu-type opioid receptor (Cavia porcellus, UniProt P97266); experiment: Binding affinity towards Opioid receptor mu 1 from guinea pig brain using [3H]DAMGO as radioligand
[3] = molecular target: Kappa-type opioid receptor (Cavia porcellus, UniProt P41144); experiment: Binding affinity towards Opioid receptor kappa 1 from guinea pig brain using [3H]U-69593 as radioligand
Method in brief: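 Uses 1 nM [3H]U69,593 with guinea pig brain membrane protein (500 µg), 12 concentrations, 50 mM Tris-HCl pH 7.5, 60 min at 25 °C. Nonspecific binding with 10 µM naloxone. Filters pre-soaked in 0.1% polyethylenimine; bound label counted.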

Mu-type opioid receptor [4] = molecular target: T2, Mu-type opioid receptor (Homo sapiens, UniProt P35372); experiment: Incorporation of [35S]- GTPgammaS into CHO membranes expressing human Opioid receptor mu 1
[5] = molecular target: Kappa-type opioid receptor (Cavia porcellus) (UniProt P41144); experiment: Ratio of binding affinity of Opioid receptor kappa 1 to Opioid receptor mu 1 to Opioid receptor delta 1; kappa:mu:delta = 11:7:1
[6] = Binding affinity towards Opioid receptor delta 1 from guinea pig brain using [3H]naltrindole as radioligand
[7] = molecular target: Kappa-type opioid receptor (Cavia porcellus) (UniProt P41144); experiment: Ratio of binding affinity of Opioid receptor kappa 1 to Opioid receptor mu 1 to Opioid receptor delta 1; kappa:mu:delta = 16:14:1
[8] = molecular target: Kappa-type opioid receptor (Cavia porcellus) (UniProt P41144); experiment: Ratio of binding affinity of Opioid receptor kappa 1 to Opioid receptor mu 1 to Opioid receptor delta 1; kappa:mu:delta = 5:4:1
Mu-type opioid receptor [9] = molecular target: T2, Mu-type opioid receptor; experiment: Incorporation of [35S]GTP-gamma-S, into CHO membranes expressing human Opioid receptor mu 1; assay type: functional
[10] = molecular target: T1, Kappa-type opioid receptor; experiment: as §1; assay type: functional; remark: listed apart in the source
[11] = molecular target: Kappa-type opioid receptor (Cavia porcellus) (UniProt P41144); experiment: Ratio of binding affinity of Opioid receptor kappa 1 to Opioid receptor mu 1 to Opioid receptor delta 1; kappa:mu:delta = 10:9:1
[12] = molecular target: Kappa-type opioid receptor (Cavia porcellus) (UniProt P41144); experiment: Ratio of binding affinity of Opioid receptor kappa 1 to Opioid receptor mu 1 to Opioid receptor delta 1; kappa:mu:delta = 29:18:1
[13] = molecular target: Kappa-type opioid receptor (Cavia porcellus) (UniProt P41144); experiment: Ratio of binding affinity of Opioid receptor kappa 1 to Opioid receptor mu 1 to Opioid receptor delta 1; kappa:mu:delta = 1:1:1
[14] = molecular target: Kappa-type opioid receptor (Cavia porcellus) (UniProt P41144); experiment: Ratio of binding affinity of Opioid receptor kappa 1 to Opioid receptor mu 1 to Opioid receptor delta 1; kappa:mu:delta = 47:26:1

Mu-type opioid receptor (Cavia porcellus, UniProt P97266), sequence (P97266 whole entry): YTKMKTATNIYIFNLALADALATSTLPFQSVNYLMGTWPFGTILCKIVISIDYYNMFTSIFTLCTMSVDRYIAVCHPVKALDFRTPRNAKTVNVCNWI
T2 sequence (P35372 whole entry): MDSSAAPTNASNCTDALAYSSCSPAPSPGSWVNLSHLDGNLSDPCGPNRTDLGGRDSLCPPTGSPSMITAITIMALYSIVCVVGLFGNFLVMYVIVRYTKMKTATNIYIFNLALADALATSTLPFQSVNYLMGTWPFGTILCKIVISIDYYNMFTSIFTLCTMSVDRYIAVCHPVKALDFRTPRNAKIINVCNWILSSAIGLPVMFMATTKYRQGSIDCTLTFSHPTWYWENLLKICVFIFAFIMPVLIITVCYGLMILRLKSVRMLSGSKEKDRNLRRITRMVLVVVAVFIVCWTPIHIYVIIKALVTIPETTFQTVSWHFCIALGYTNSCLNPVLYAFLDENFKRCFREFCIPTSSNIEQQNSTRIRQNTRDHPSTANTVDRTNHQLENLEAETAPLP
Kappa-type opioid receptor (Cavia porcellus, UniProt P41144), sequence (P41144 whole entry): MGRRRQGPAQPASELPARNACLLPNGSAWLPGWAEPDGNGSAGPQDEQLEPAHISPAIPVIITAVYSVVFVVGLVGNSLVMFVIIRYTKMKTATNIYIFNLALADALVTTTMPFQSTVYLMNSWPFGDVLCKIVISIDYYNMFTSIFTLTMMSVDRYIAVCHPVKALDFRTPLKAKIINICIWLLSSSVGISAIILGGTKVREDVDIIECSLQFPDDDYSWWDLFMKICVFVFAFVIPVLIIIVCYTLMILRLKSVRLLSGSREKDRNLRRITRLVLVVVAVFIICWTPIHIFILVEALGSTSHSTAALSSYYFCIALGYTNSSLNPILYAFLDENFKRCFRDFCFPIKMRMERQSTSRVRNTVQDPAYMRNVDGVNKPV
Kappa-type opioid receptor (Cavia porcellus), sequence (P41144 whole entry): as above
T1 sequence (P41145 whole entry): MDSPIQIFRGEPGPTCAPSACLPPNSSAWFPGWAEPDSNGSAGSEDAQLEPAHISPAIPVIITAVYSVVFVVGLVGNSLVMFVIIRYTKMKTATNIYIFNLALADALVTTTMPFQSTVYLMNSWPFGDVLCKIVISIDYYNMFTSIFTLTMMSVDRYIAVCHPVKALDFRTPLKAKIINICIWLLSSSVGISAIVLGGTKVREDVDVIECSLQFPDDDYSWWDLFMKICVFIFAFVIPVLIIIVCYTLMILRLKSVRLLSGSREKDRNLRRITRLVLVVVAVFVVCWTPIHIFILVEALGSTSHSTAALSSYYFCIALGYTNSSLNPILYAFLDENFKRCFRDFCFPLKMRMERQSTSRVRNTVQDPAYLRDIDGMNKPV

C[C@H]1[C@H]2Cc3ccc(O)cc3[C@]1(C)CCN2CC1CC1 (stereo in doubt) [CYCLAZOCINE] showed a pEC50 [1] of 8.80.
For C[C@H]1C2Cc3ccc(N(C)C)cc3[C@@]1(C)CCN2CC1CC1 (single isomer, unassigned; (+)), the pKi (Mu-type opioid receptor [2]) was 4.30 and the pKi [3] was 5.52.
In the case of C[C@@H]1[C@@H]2Cc3ccc(N)cc3[C@]1(C)CCN2CC1CC1, the pKi (Mu-type opioid receptor [2]) was 6.11 and the pKi [3] was 6.30.
In the case of CC[C@@]12CCN(CC3CC3)C(C(=O)c3ccc(N)cc31)[C@@H]2C (stereo in doubt; 44), the pEC50 (Mu-type opioid receptor [4]) was 7.21, the pKi (Mu-type opioid receptor [2]) was 8.14 and the pEC50 [1] was 8.36. The pKi [3] was 9.47.
With Cc1ccc(Nc2ccc3c(c2)[C@@]2(C)CCN(CC4CC4)C(C3)[C@@H]2C)cc1 the Ratio [5] was 11, the pKi (Mu-type opioid receptor [2]) was 9.04 and the pKi [3] was 9.24.
C[C@H]1C2Cc3ccc(N)cc3[C@@]1(C)CCN2CC1CC1 showed a pKi [6] of 6.96.
Work on C[C@H]1C2Cc3cc4c(cc3[C@@]1(C)CCN2CC1CC1)[nH]c1ccccc14 yielded a pKi [3] of 8.02.
Work on C[C@H]1C2Cc3ccc(Nc4ccc(C(F)(F)F)cc4)cc3[C@@]1(C)CCN2CC1CC1 yielded a Ratio [7] of 16, a pKi (Mu-type opioid receptor [2]) of 7.89 and a pKi [3] of 7.96.
In the case of C[C@H]1C2Cc3ccc(N4CCOCC4)cc3[C@@]1(C)CCN2CC1CC1, the Ratio [8] was 5 and the pKi [6] was 5.55.
CC[C@@]12CCN(CC3CC3)C(C(=O)c3ccc(Nc4ccccc4)cc31)[C@@H]2C showed a pEC50 (Mu-type opioid receptor [4]) of 7.66, a pKi (Mu-type opioid receptor [2]) of 8.00 and a pEC50 [1] of 8.23. It also gave an Emax (Mu-type opioid receptor [9]) of 70%, an Emax [10] of 110% and a pKi [3] of 8.66.
Work on C[C@H]1C2Cc3ccc(Nc4ccc(Cl)cc4)cc3[C@@]1(C)CCN2CC1CC1 yielded a pKi (Mu-type opioid receptor [2]) of 8.52, a Ratio [11] of 10 and a pKi [3] of 8.60.
C[C@H]1C2Cc3ccc(NCc4ccc(Cl)cc4)cc3[C@@]1(C)CCN2CC1CC1 showed a pKi (Mu-type opioid receptor [2]) of 8.06 and a pKi [3] of 8.14.
C[C@H]1[C@H]2Cc3ccc(Nc4ccccc4)cc3[C@@]1(C)CCN2CC1CC1 showed an Emax (Mu-type opioid receptor [9]) of 50% and an Emax [10] of 120%.
Compound COc1cccc(Nc2ccc3c(c2)[C@@]2(C)CCN(CC4CC4)C(C3)[C@@H]2C)c1 has a pKi (Mu-type opioid receptor [2]) of 8.74 and a pKi [3] of 9.00.
With C[C@H]1[C@H]2Cc3ccc(O)cc3[C@]1(C)CCN2CC1CC1 (stereo in doubt; (-)2) the Emax (Mu-type opioid receptor [9]) was 50% and the Emax [10] was 100%.
With COc1ccc(CNc2ccc3c(c2)[C@@]2(C)CCN(CC4CC4)C(C3)[C@@H]2C)cc1 the pKi (Mu-type opioid receptor [2]) was 8.11 and the pKi [3] was 7.15.
In the case of CC[C@@]12CCN(CC3CC3)C(C(=O)c3ccc(N)cc31)[C@@H]2C (single isomer, unassigned; (-)), the pEC50 (Mu-type opioid receptor [4]) was 7.04, the pKi (Mu-type opioid receptor [2]) was 8.57 and the pEC50 [1] was 8.55. It also gave a pKi [3] of 8.96.
Compound C[C@H]1[C@H]2Cc3ccc(Nc4ccccc4)cc3[C@@]1(C)CCN2C[C@@H]1CCCO1 has a pKi (Mu-type opioid receptor [2]) of 8.55 and a pKi [3] of 8.70.
C[C@H]1C2Cc3ccc(NCc4ccccc4)cc3[C@@]1(C)CCN2CC1CC1 (single isomer, unassigned; (-)) gave a pKi [6] of 7.27.
Compound CCNc1ccc2c(c1)[C@@]1(C)CCN(CC3CC3)C(C2)[C@@H]1C has a pKi [6] of 7.72.
With C[C@H]1C2Cc3ccc(Nc4ccncc4)cc3[C@@]1(C)CCN2CC1CC1 the pKi (Mu-type opioid receptor [2]) was 7.74 and the pKi [3] was 8.54.
C[C@H]1C2Cc3ccc(N(C)C)cc3[C@@]1(C)CCN2CC1CC1 (single isomer, unassigned; (-)) showed a pKi (Mu-type opioid receptor [2]) of 7.34 and a pKi [3] of 7.74.
In the case of COc1ccc(Nc2ccc3c(c2)[C@@]2(C)CCN(CC4CC4)C(C3)[C@@H]2C)cc1, the Ratio [12] was 29, the pKi (Mu-type opioid receptor [2]) was 9.33 and the pKi [3] was 9.54.
C[C@H]1C2Cc3ccc(N=C(c4ccccc4)c4ccccc4)cc3[C@@]1(C)CCN2CC1CC1 gave a pKi (Mu-type opioid receptor [2]) of 6.44, a Ratio [13] of 1 and a pKi [3] of 6.77.
In the case of C[C@H]1[C@H]2Cc3ccc(N)cc3[C@@]1(C)CCN2C[C@@H]1CCCO1, the Ratio [14] was 47, the pKi (Mu-type opioid receptor [2]) was 7.85 and the pEC50 [1] was 7.15. For the same compound, the Emax [10] was 330% and the pKi [3] was 8.11.
For C[C@H]1C2Cc3ccc(N4CCCC4)cc3[C@@]1(C)CCN2CC1CC1, the pKi [6] was 5.74.
Compound CC[C@@]12CCN(CC3CC3)C(C(=O)c3ccc(O)cc31)[C@@H]2C (single isomer, unassigned; (+)) [ETHYLKETOCYCLAZOCINE] has a pKi (Mu-type opioid receptor [2]) of 6.49.
For C[C@H]1C2Cc3ccc(NCc4ccccc4)cc3[C@@]1(C)CCN2CC1CC1 (stereo in doubt; 25), the pKi [6] was 7.24.
